We go through 2 compounds from ChEMBL document CHEMBL1137675, “Convenient one-pot synthesis of novel 2-substituted benzimidazoles, tetrahydrobenzimidazoles and imidazoles and evaluation of their in vitro antibacterial and antifungal activities” (2009).

The subject of assay [1] is Salmonella typhimurium. Description: Antibacterial activity against Salmonella Typhimurium MTCC 98 at 37 degC after 24 hrs by filter paper disk method. The assay is classed as functional, Salmonella enterica subsp. enterica serovar Typhimurium. The following applies: Salmonella enterica, MTCC 98, 24 h. The method, boiled down: (§1)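 Compounds were taken from a 1 mg/ml DMSO stock and serially diluted two-fold over a 300 to 18.75 range, then loaded onto sterile 8 mm paper discs. Bacteria were grown overnight in nutrient broth at 37 °C, pelleted, and resuspended in sterile NSS to 10⁵ cfu/ml. About 0.1 ml was spread on NA plates. Plates were incubated 24 h at 37 °C with a solvent control disc, and inhibition zone diameter was read in mm.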

Assay [2] relates to Bacillus subtilis. In words: Antibacterial activity against Bacillus subtilis ATCC 6051 at 37 degC after 24 hrs by filter paper disk method. The assay is classed as functional. The note with it: Bacillus subtilis, ATCC 6051, 24 h. The method, boiled down: as §1
Assay [3] has as its system Staphylococcus aureus. Description: Antibacterial activity against Staphylococcus aureus MSSA 22 at 37 degC after 24 hrs by filter paper disk method. The note with it: Staphylococcus aureus, MSSA 22, 24 h. The assay is classed as functional. Put shortly: as §1
For assay [4], the system named is Escherichia coli. In words: Antibacterial activity against Escherichia coli K-12 at 37 degC after 24 hrs by filter paper disk method. The note with it: Escherichia coli, K-12, 24 h. The assay is classed as functional. Put shortly: as §1
The subject of assay [5] is Bacillus subtilis. In words: Antibacterial activity against Bacillus subtilis ATCC 6051 at 30 ug/disk at 37 degC after 24 hrs by filter paper disk method. The assay is classed as functional. The note with it: ATCC 6051, 24 h, read-out: DIZ. Put shortly: (§2)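 Chloramphenicol was given as a reference antibiotic disc. Bacteria were grown overnight in nutrient broth at 37 °C and adjusted to 10⁵ cfu/ml in sterile NSS. About 0.1 ml was spread on NA plates next to 8 mm discs, including a solvent disc. Plates were incubated 24 h at 37 °C, and zones of inhibition were measured in mm.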

The subject of assay [6] is Staphylococcus aureus. Description: Antibacterial activity against Staphylococcus aureus MSSA 22 at 30 ug/disk at 37 degC after 24 hrs by filter paper disk method. The following applies: MSSA 22, 24 h, read-out: DIZ. It counts as functional. The method, boiled down:
(§3)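 Disc diffusion on nutrient agar. Inoculum was grown overnight in NA broth at 37 °C, centrifuged, and resuspended in sterile NSS to 10⁵ cfu/ml; about 0.1 ml was spread per plate. Sterile 8 mm discs carried compound, with a 1 mg/ml DMSO stock diluted two-fold from 300 to 18.75. Controls were a solvent disc and a chloramphenicol disc. After 24 h at 37 °C, inhibition-zone diameter was read in mm.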

The subject of assay [7] is Escherichia coli. In words: Antibacterial activity against Escherichia coli K-12 at 30 ug/disk at 37 degC after 24 hrs by filter paper disk method. The note with it: K-12, 24 h, read-out: DIZ. The assay is classed as functional. Put shortly:
as §3

The test system of assay [8] is Salmonella typhimurium. In words: Antibacterial activity against Salmonella Typhimurium MTCC 98 at 30 ug/disk at 37 degC after 24 hrs by filter paper disk method. The assay is classed as functional, Salmonella enterica subsp. enterica serovar Typhimurium. The following applies: Salmonella enterica, MTCC 98, 24 h; read-out: DIZ. The method, boiled down:
as §2

For assay [9], the system named is Candida albicans. In words: Antifungal activity against Candida albicans IOA-109 at 37 degC after 18 to 48 hrs. The assay is classed as functional.
For assay [10], the system named is Aspergillus niger. Description: Antifungal activity against Aspergillus niger at 28 degC after 72 hrs. It counts as functional. The method, boiled down: (§4)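 Filamentous fungi were kept on SDA at 28 °C. Spores from 7-day cultures were suspended in sterile normal saline to about 10⁵ cfu/ml, and about 0.1 ml was spread on SDA plates. Compounds were serially diluted two-fold in DMSO and impregnated on 8 mm discs, with a solvent control disc on each plate. Plates were held at 28 °C for 72 h or more, and inhibition zone diameter was read in mm.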

The test system of assay [11] is Trichoderma viride. Description: Antifungal activity against Trichoderma viride at 28 degC after 72 hrs. The assay is classed as functional. The method, boiled down: as §4
Assay [12] has as its system Penicillium sp. Description: Antifungal activity against Penicillium sp. at 28 degC after 72 hrs. It counts as functional. Put shortly:
as §4

Assay [13] concerns Candida albicans. Description: Antifungal activity against Candida albicans IOA-109 at 30 ug/disk at 37 degC after 18 to 48 hrs. It counts as functional, organism-based. The method, boiled down:
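Disc diffusion on SDA. Inoculum was grown overnight in SD broth at 37 °C, centrifuged, and resuspended in sterile NSS to 10⁵ cfu/ml; about 0.1 ml was spread per plate. 8 mm discs carried compound from a DMSO stock, alongside a solvent disc and a nystatin disc. After 18–48 h at 37 °C, inhibition-zone diameter was read in mm.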

Assay [14] relates to Aspergillus niger. In words: Antifungal activity against Aspergillus niger at 30 ug/disk at 28 degC after 72 hrs. The assay is classed as functional, organism-based. Put shortly: (§5)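 Disc diffusion on SDA; cultures were kept at 28 °C. Spores from 7-day cultures were suspended in sterile normal saline ([…] NaCl as printed) and diluted to about 10⁵ cfu/ml; about 0.1 ml was spread per plate. 8 mm discs carried compound from a DMSO stock, alongside a solvent disc and a nystatin disc. After 72 h or more at 28 °C, inhibition-zone diameter was read in mm.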

Assay [15] deals with Trichoderma viride. In words: Antifungal activity against Trichoderma viride at 30 ug/disk at 28 degC after 72 hrs. The assay is classed as functional, organism-based. The method, boiled down:
as §5

Assay [16] relates to Penicillium sp. In words: Antifungal activity against Penicillium sp. at 30 ug/disk at 28 degC after 72 hrs. The assay is classed as functional, organism-based. Put shortly: as §5
The subject of assay [17] is Helminthosporium. Description: Antifungal activity against Helminthosporium oryzae 2537 ICAR at 28 degC after 72 hrs. The assay is classed as functional. The method, boiled down:
as §4

Assay [18] concerns Helminthosporium. In words: Antifungal activity against Helminthosporium oryzae 2537 ICAR at 30 ug/disk at 28 degC after 72 hrs. It counts as functional, organism-based. Put shortly: as §5

In brackets after ≈: the same amount, converted by molar mass.

As for `O=C(N[C@H](CO)[C@H](O)c1ccc([N+](=O)[O-])cc1)C(Cl)Cl` [CHLORAMPHENICOL], the minimal inhibitory concentration (MIC) in assay [1] was 6 µg/mL (≈ 18.6 µM); in assay [2] it was 6 µg/mL (≈ 18.6 µM); in [3], 12.5 µg/mL (≈ 38.7 µM); in assay [4] it was 12.5 µg/mL (≈ 38.7 µM). Also, the zone of inhibition at 30 µg/disc in [5] is 24 mm; in assay [6] it was 26 mm; in assay [7] it was 25 mm; in assay [8] it was 20 mm.
As for NYSTATIN, the MIC in [9] came out at 6 µg/mL; in assay [10] it was 12.5 µg/mL; in assay [11], 6 µg/mL; in assay [12] it was 6 µg/mL; in assay [17], 12.5 µg/mL. Besides, the inhibition zone (IZ) in [13] came to 20 mm; in assay [14], 18 mm; in assay [15], 15 mm; in [16], 20 mm; in assay [18] it was 18 mm.
